Measurements published in ChEMBL document CHEMBL1122631, “2,3,4,4a,5,9b-Hexahydro-1H-indeno[1,2-b]pyridines: potential antidepressants” (J Med Chem, 1984).
pIC50: −log10 of the molar value. “And” between values parts separate entries of the source, which are not always exact repeats. Equal entries are not always repeated.

Tests used:
Rattus norvegicus [1] = organism: Rattus norvegicus; experiment: Compound was tested for inhibition of uptake of [14C]5-HT (5-HT) into rat whole brain, in vitro; Not determined.; assay type: functional
Summary of the method: (§1)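 Rat brain synaptosomes (Whittaker method) incubated with labelled monoamine (1 × 10^-7 mol final) at 37 °C with or without drug. [14C]NE and [14C]5-HT uptake in Krebs-Henseleit bicarbonate pH 7.4 with 11 mmol glucose; [3H]DA uptake in phosphate buffer, corpus striatum synaptosomes. Time: 5 min whole brain, 10 min hypothalamus. Nonspecific binding at 0 °C; membrane filtration, scintillation counting; IC50 from 3–4 concentrations, at least triplicate.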

Rattus norvegicus [2] = organism: Rattus norvegicus; experiment: Compound was tested for inhibition of uptake of [14C]norepinephrine (NE) into rat brain hypothalamus, in vitro; Not determined.; assay type: functional; summary of the method: as §1
[3] = Partition coefficient (logP); assay type: physicochemical; details: octanol/water
[4] = Acute toxicity in mice, after intraperitoneal administration.; assay type: organism-based; details: mouse, in vivo, ip
Summary of the method: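 Mice, groups of 10, given compound suspended in 1% methylcellulose ip at 10 mL/kg, then housed with food and water ad libitum. Observed hourly up to 6 h; deaths recorded at 24 and 48 h.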

Rattus norvegicus [5] = organism: Rattus norvegicus; experiment: Compound was tested for inhibition of uptake of [14C]5-HT (5-HT) into rat whole brain, in vitro.; assay type: functional; summary of the method: as §1
Rattus norvegicus [6] = organism: Rattus norvegicus; experiment: Compound was tested for inhibition of uptake of [14C]norepinephrine (NE) into rat brain hypothalamus, in vitro.; assay type: functional; summary of the method: as §1
Rattus norvegicus [7] = organism: Rattus norvegicus; experiment: Compound was tested for inhibition of uptake of [3H]dopamine (DA) into rat corpus striatum, in vitro.; assay type: functional; summary of the method: as §1
Rattus norvegicus [8] = experiment: Ability to inhibit re uptake of [14C]-5-HT in synaptosomes from rat whole brain, was determined 1 h after intraperitoneal administration of 80 mg of compound.; assay type: functional
Summary of the method: (§2)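 Ex vivo/in vitro: rats dosed orally or ip, killed 1 h later; whole-brain synaptosomes from a pool of n=3 rats; [14C]NE or [14C]5-HT uptake (Krebs-Henseleit bicarbonate, pH 7.4, 11 mmol glucose; 1 × 10^-7 mol labelled amine, 37 °C, 5 min), filtration, scintillation counting; quadruplicate determinations, mean ± SD as % of control-animal uptake.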

Rattus norvegicus [9] = experiment: Ability to inhibit re uptake of [14C]5-HT in synaptosomes from rat whole brain, was determined 1 h after peroral administration of 80 mg of compound.; assay type: functional, organism-based; summary of the method: as §2
Rattus norvegicus [10] = experiment: Ability to inhibit re uptake of [14C]norepinephrine in synaptosomes from rat whole brain, was determined 1 hr after peroral administration of 80 mg of compound.; assay type: functional; summary of the method: as §2
[11] = Therapeutic index (TI), ratio of LD50 and ED50 (TBZ) in mice after i.p. administration; details: mouse, in vivo, ip
Mus musculus [12] = experiment: Prevention of tetrabenazine induced ptosis in mice following i.p. administration.; assay type: functional; details: ip
Summary of the method: (§3)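 Mice given compound ip in 1% methylcellulose (10 mL/kg), 30 min before tetrabenazine 40 mg/kg base ip; solvent+TBZ control per test. Ptosis scored 30 min after TBZ (+1 min) as 100/50/0% (closed/half/open), not normalized.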

Mus musculus [13] = experiment: Prevention of tetrabenazine (TBZ)-induced ptosis in mice after intraperitoneal administration.; assay type: functional, organism-based; summary of the method: as §3
[14] = Compound was tested for acute toxicity in mice, after intravenous administration of the compound.; assay type: organism-based; details: mouse, in vivo
Mus musculus [15] = experiment: Antidepressant activity was measured by the prevention of tetrabenazine (TBZ) induced ptosis in mice after intraperitoneal administration of the compound.; assay type: functional; details: ip; summary of the method: as §3
Mus musculus [16] = experiment: Enhancement of spontaneous motor activity (SMA) in mice after oral administration of 1 mg/kg of the compound. Accumulated motility counts during second hour of observation, was reported.; assay type: functional
Mus musculus [17] = organism: Mus musculus; experiment: Percent enhancement of spontaneous motor activity (SMA) was observed. Accumulated motility counts during second hour of observation, was reported.; assay type: functional
Mus musculus [18] = experiment: Enhancement of spontaneous motor activity (SMA) in mice after oral administration of 1 mg/kg of the compound. Accumulated motility counts during first hour of observation, was reported.; assay type: functional
Mus musculus [19] = organism: Mus musculus; experiment: Percent enhancement of spontaneous motor activity (SMA) was observed. Accumulated motility counts during first hour of observation, was reported.; assay type: functional
Mus musculus [20] = organism: Mus musculus; experiment: Percent enhancement of spontaneous motor activity (SMA) was observed. Accumulated motility counts during one hour of observation, was reported.; assay type: functional
Mus musculus [21] = experiment: Enhancement of spontaneous motor activity (SMA) in mice after oral administration of 0.3 mg/kg of the compound. Accumulated motility counts during second hour of observation, was reported.; assay type: functional
Rattus norvegicus [22] = experiment: Ability to inhibit re uptake of [14C]norepinephrine in synaptosomes from rat whole brain, was determined 1 h after peroral administration of 80 mg of compound.; assay type: functional, organism-based; summary of the method: as §2
Rattus norvegicus [23] = experiment: Ability to inhibit re uptake of [14C]norepinephrine in synaptosomes from rat whole brain, was determined 1 hr after intraperitoneal administration of 80 mg of compound.; assay type: functional; summary of the method: as §2

IC50 (Rattus norvegicus [1])	IC50 (Rattus norvegicus [2])	Structure (SMILES)	LD50 [4]	selectivity ratio [11]	ED50 (Mus musculus [15])	other results
No compound available	No compound available	CN1CCC[C@H]2[C@@H](c3ccc(O)cc3)c3ccccc3[C@H]21	–	–	–	–
No compound available	No compound available	COc1ccc2c(c1)[C@@H](c1ccc(N(C)C)cc1)[C@@H]1CCCN[C@H]21	–	–	–	–
–	–	Nc1ccc([C@@H]2c3cc(O)ccc3[C@H]3NCCC[C@@H]23)cc1	150 mg/kg	1500	–	logP [3]: 1.91; pIC50 (Rattus norvegicus [5]): 5.80; pIC50 (Rattus norvegicus [6]): 7.82; pIC50 (Rattus norvegicus [7]): 7.34; Uptake (Rattus norvegicus [8]): > 90%; Uptake (Rattus norvegicus [9]): > 90%; Uptake (Rattus norvegicus [10]): > 90%; ED50 (Mus musculus [12]): 0.1 mg/kg
No compound available	No compound available	COc1ccc2c(c1)[C@@H](c1ccc(C)cc1)[C@@H]1CCCN[C@H]21	–	–	–	–
–	–	COc1cc2c(cc1OC)[C@H]1NCCC[C@H]1[C@H]2c1cccnc1	–	–	–	ED50 (Mus musculus [13]): No activity detected up to a dose of 1/5 LD50 ip in mice; LD50 [14]: 30 mg/kg
–	–	CCCCOc1ccc([C@@H]2c3ccccc3[C@@H]3[C@H]2CCCN3C)cc1	134 mg/kg	14	10 mg/kg	–
No compound available	No compound available	Oc1ccc([C@H]2c3ccccc3[C@H]3NCCC[C@@H]23)cc1	–	–	–	–
–	–	Nc1ccc([C@@H]2c3ccccc3[C@H]3NCCC[C@@H]23)cc1	50 mg/kg	500	–	Basis motility (Mus musculus [16]): 12001; Basis motility (Mus musculus [17]): -7; Exploration motility (Mus musculus [18]): 7924; Exploration motility (Mus musculus [19]): -4; Exploration motility (Mus musculus [20]): 116; pIC50 (Rattus norvegicus [5]): < 4.00; pIC50 (Rattus norvegicus [6]): 8.13; pIC50 (Rattus norvegicus [7]): 7.36; Basis motility (Mus musculus [21]): 5501; ED50 (Mus musculus [12]): 0.1 mg/kg
–	–	COc1ccc([C@@H]2c3ccccc3[C@@H]3[C@H]2CCCN3C)cc1	95 mg/kg	19	5 mg/kg	–
No compound available	No compound available	CCCCOc1ccc([C@H]2c3ccccc3[C@@H]3[C@H]2CCCN3C)cc1	–	–	–	–
–	–	Cc1ccc([C@@H]2c3cc(O)ccc3[C@H]3NCCC[C@@H]23)cc1	67 mg/kg	67	1 mg/kg	logP [3]: 3.13; pIC50 (Rattus norvegicus [5]): 6.55; pIC50 (Rattus norvegicus [6]): 7.51; pIC50 (Rattus norvegicus [7]): 7.77; Uptake (Rattus norvegicus [22]): > 90%; Uptake (Rattus norvegicus [8]): > 90% and 84.9%; Uptake (Rattus norvegicus [9]): 90.4% and 86.9%; Uptake (Rattus norvegicus [23]): 68.2% and 62%
–	–	c1ccc2c(c1)[C@@H](c1ccncc1)[C@@H]1CCCN[C@H]21	20 mg/kg	10	2 mg/kg	–
–	–	CN1CCC[C@H]2[C@H](c3ccc(O)cc3)c3ccccc3[C@H]21	178 mg/kg	36	5 mg/kg	–
–	–	CNCCCN1c2ccccc2CCc2ccccc21 [DESIPRAMINE]	–	–	–	pIC50 (Rattus norvegicus [5]): 7.96; pIC50 (Rattus norvegicus [6]): 7.60
–	–	Oc1ccc([C@@H]2c3ccccc3[C@H]3NCCC[C@@H]23)cc1	30 mg/kg	15	2 mg/kg	–

Structure (SMILES)	IC50 (Rattus norvegicus [1])	IC50 (Rattus norvegicus [2])	LD50 [4]	selectivity ratio [11]	ED50 (Mus musculus [15])	other results
c1ccc2c(c1)[C@H](c1ccncc1)[C@@H]1CCCN[C@H]21	No compound available	No compound available	–	–	–	–
